CFTR F508del cor: CFTR F508del correction in bronchial cells | CFBE cells, YFP halide quenching; stimulated with forskolin plus potentiator P3; % fluorescence drop versus neutral controls | activity (quench increase), % at 7.58 µM | hit rate 0.36% among 350,000;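 active = mean added fluorescence quench of at least 8% versus neutral control, with both replicates also reaching 8%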;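 also: cells transiently co-express mutant CFTR-F508del with the halide-sensitive YFP; corrector assay measuring rescue of mutant channel to the surface after 24 h compound exposure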
SMARCA2 activ: increases SMARCA2 function in MMTV reporter cells | activation, % at 9.1 µM | hit rate 1% among 370,000 | MG213 cells, MMTV-luciferase reporter, dexamethasone, overnight; in the data active = activation above about 7.8%;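 also: 0% = vehicle wells and 100% = reference activator wells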
MC4R antagonist: antagonists of human melanocortin 4 receptor (MC4R); inhibition, % at 6.5 µM; AID 540295; hit rate 0.48% among 360,000; P32245; MC4R-expressing cells, MTII-stimulated cAMP, LANCE TR-FRET;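 active = inhibition above its plate's cutoff, the mean of tested wells on that plate plus 3 SD, cut at about 29% in these data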;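 also: 0% = Melanotan II alone and 100% = Melanotan II plus saturating MCL0020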
Target sequence (P32245 whole entry, looked up): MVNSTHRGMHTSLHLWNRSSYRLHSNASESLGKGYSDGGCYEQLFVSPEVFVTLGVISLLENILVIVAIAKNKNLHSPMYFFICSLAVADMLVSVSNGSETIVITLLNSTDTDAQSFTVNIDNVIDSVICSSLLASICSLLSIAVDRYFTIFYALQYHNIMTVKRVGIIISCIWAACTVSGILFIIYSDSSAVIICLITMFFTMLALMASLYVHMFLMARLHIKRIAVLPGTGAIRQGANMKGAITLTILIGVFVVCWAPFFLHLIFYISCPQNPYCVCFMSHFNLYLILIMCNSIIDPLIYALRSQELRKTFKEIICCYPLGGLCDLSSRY
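Material – human MC4R-expressing U2OS cells · Repeats – no replicates · Detection – TR-FRET with Eu-cAMP and labeled anti-cAMP, 671 nm · Times – compound 30 min, challenge 1 h, detection 1 h · Compound – single nominal compound dose of 6.5 µM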
MC4R ag barr: activates human MC4R beta-arrestin recruitment; AID 540308; activation, % at 8.9 µM; U2OS MC4R beta-arrestin complementation, luminescence; percent of melanotan II response, DMSO zero; hit rate 0.98% among 360,000;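 active = activation above a per-plate cutoff, the mean activation of sample wells on that plate plus 3 SD, cut at about 8% in these data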
U2OS cAMP counter: U2OS forskolin cAMP inhibition counter-screen. shares compounds with MC4R antagonist. parental U2OS, LANCE TR-FRET. inhibition, % at 6.5 µM. hit rate 26% among 1,600. AID 602193;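 active = mean inhibition over triplicates above the low-control well mean plus 3 SD, set per campaign, cut at about 13% in these data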;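 also: signal is single emission at 671 nm which falls as cellular cAMP rises; 0% = forskolin-stimulated wells and 100% = buffer without forskolin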
MC4R antag conf: human MC4R cAMP antagonism confirmation; shares compounds with MC4R antagonist; MC4R-expressing cells, MTII-stimulated cAMP, TR-FRET; inhibition, % at 6.5 µM; hit rate 27% among 1,600; in the data active = inhibition above about 29%;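 also: 0% = agonist stimulated wells alone and 100% = agonist stimulated wells plus saturating reference antagonist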
An asterisk follows results filed as active; nt = no result given. Shown are actives, neighbours in structure and some others; about 2.1% of the full set was active somewhere.

SMILES | CFTR F508del cor | SMARCA2 activ | MC4R antagonist | MC4R ag barr | U2OS cAMP counter | MC4R antag conf
Cc1ccc(NC(=O)CN2CCC(NC(=O)c3cccc(F)c3)CC2)cc1C | -1 | -1 | 30* | 3 | 2 | -7
COCC(C)NC(=O)c1cc(OC)cc(OC)c1 (configuration not stated) | 0 | -2 | 36* | 0 | 1 | 5
C/C(=C\c1ccccc1)C(=O)N1CCC=CC1=O | 3 | nt | nt | nt | nt | nt
COC(=O)C(Cc1ccccc1)NC(=O)CCNC(=O)c1ccc(Br)cc1 (configuration not stated) | -1 | -2 | 29* | 1 | -9 | -20
O=C(OC1CCOC1=O)c1ccc(Cl)c(S(=O)(=O)N2CCCCC2)c1 (configuration not stated) | 2 | 1 | 34* | 1 | 11 | 11
COC(=O)C(Cc1ccccc1)NC(=O)CC(C)CC(=O)Nc1ccc(OC)cc1OC (configuration not stated) | 0 | -3 | 35* | 0 | 9 | 9
C[C@@H]1CN([C@@H](C)CO)C(=O)Cc2cc(NC(=O)C3CCCCC3)ccc2O[C@H]1CN(C)Cc1ccc(-c2ccccc2)cc1 | -3 | nt | nt | nt | nt | nt
Cc1ccc(S(=O)(=O)NCC(=O)OCC(=O)NC(=O)c2cccn2C)cc1 | 4 | -2 | 34* | 2 | 26* | 40*
CC(=O)n1cc(N(C(=O)CCl)c2ccc(C)cc2)c2ccccc21 | -9 | -13 | 46* | 17* | -21 | 45*
COCC(=O)Nc1ccc2c(c1)[C@@H]1C[C@H](CC(=O)NCc3ccc(Cl)cc3)O[C@@H](CO)[C@@H]1O2 | -1 | nt | nt | nt | nt | nt
O=C(CCN1CCCC1Cc1ccccc1)c1ccc2c(c1)OCCO2 (configuration not stated) | nt | 4 | 36* | -3 | 16* | 35*
CO/N=C/c1ccc(Sc2ccc(C)cc2)c([N+](=O)[O-])c1 | nt | -2 | 29* | -1 | -2 | -12
O=C(O)CCC(=O)N1N=C(c2ccc(Br)cc2)CC1c1cccs1 (configuration not stated) | 0 | 3 | 30* | -2 | 4 | 6
CCOC(=O)CC(NC(=O)Cn1nnc(-c2ccccc2F)n1)c1ccc(OC)cc1 (configuration not stated) | -4 | 1 | 30* | 1 | 3 | 1
CC(C)(C)OC(=O)NCc1ccc(CNC(=O)c2[nH]cnc2C(=O)N[C@@H](Cc2ccccc2)C(=O)OCc2ccccc2)cc1 | -1 | 1 | -10 | 7 | nt | nt
CN(C)CC(=O)Nc1ccc2c(c1)[C@H]1C[C@@H](CC(=O)N3CCOCC3)O[C@@H](CO)[C@H]1O2 | 1 | nt | nt | nt | nt | nt
O=C(N/N=C/c1cccc(O)c1)c1ccc(COc2cccc3cccnc23)cc1 | 0 | -2 | -3 | 1 | nt | nt
CCN(CC)c1ccc2c(c1)oc(=O)c1c(Cl)cc(=O)oc12 | nt | nt | 30* | -2 | 7 | 19
COCC(C)NC(=O)c1cccc(Cl)c1 (configuration not stated) | nt | -4 | 5 | -2 | nt | nt
Cc1ccc2[nH]c(=O)c3cc(C(=O)N4CCN(C(=O)c5ccco5)CC4)sc3c2c1 | -1 | 1 | 3 | 0 | nt | nt
O=C(Oc1cccc(C(=S)N2CCOCC2)c1)c1ccc([N+](=O)[O-])cc1[N+](=O)[O-] | -1 | -1 | 37* | -1 | 6 | 29*
C[C@H]1CCCCO[C@H](CN(C)C(=O)Nc2cccc3ccccc23)[C@@H](C)CN([C@@H](C)CO)C(=O)c2cc(NC(=O)Cc3ccccc3)ccc2O1 | -10 | nt | nt | nt | nt | nt
O=C(CC(F)(F)F)N1C[C@H]2[C@@H](c3ccccc31)[C@H](CO)N2C(=O)C1CCCC1 | -1 | nt | nt | nt | nt | nt
C[C@@H]1CN([C@@H](C)CO)C(=O)Cc2cc(NC(=O)Cc3ccccc3)ccc2O[C@H]1CN(C)C | 4 | nt | nt | nt | nt | nt
C[C@@H]1CN([C@@H](C)CO)C(=O)c2cccc(NC(=O)c3cnccn3)c2O[C@@H]1CN(C)S(C)(=O)=O | 1 | nt | nt | nt | nt | nt
SMILES | CFTR F508del cor | SMARCA2 activ | MC4R antagonist | MC4R ag barr | U2OS cAMP counter | MC4R antag conf
C/C(=N/NC(=O)CN(c1ccccc1)S(=O)(=O)c1ccccc1)c1ccccc1O | -3 | -3 | 30* | 0 | 0 | 14
N#Cc1cc2c(nc1SCC(=O)Nc1nccs1)CCCCC2 | -2 | 2 | 39* | 0 | 12 | 19
O=S(=O)(O)c1nc2ccccc2[nH]1 | 1 | -1 | 35* | 0 | -1 | -8
O=C(COC(=O)CNS(=O)(=O)c1cccc(Br)c1)Nc1ccccc1Sc1ccccc1 | nt | -2 | 29* | 5 | 6 | 18
Cc1ccc(NC(=O)c2cncc(Br)c2)cc1S(=O)(=O)N(C)C | nt | 5 | 29* | 2 | 6 | -3
COc1ccc(NC(=O)CCC(=O)NCCO)cc1 | -2 | 1 | 37* | 0 | 1 | -7
CC(=O)Nc1cc(-c2ccccc2Cl)cn2c(-c3ccc(S(C)(=O)=O)cc3)cnc12 | -3 | -3 | 23 | 3 | nt | nt
CC(CN1CCOCC1)OC(=O)COc1ccc(F)cc1 (configuration not stated) | nt | -1 | -1 | -1 | nt | nt
CC(OC(=O)/C(C#N)=C/c1ccc(N(C)C)cc1)C(=O)NCc1ccco1 (configuration not stated) | 0 | -2 | 73* | -2 | 41* | 78*
C[C@H](CO)N1C[C@H](C)[C@@H](CN(C)CC2CCCC2)Oc2cc(C#CCN(C)C)ccc2S1(=O)=O | -1 | nt | nt | nt | nt | nt
Cc1cccc(NC(=O)c2ccc([N+](=O)[O-])s2)n1 | 1 | 0 | -5 | 1 | nt | nt
CC(=O)N(C)C[C@@H]1Oc2ncc(C#CCC3CCCC3)cc2C(=O)N([C@@H](C)CO)C[C@H]1C | 0 | nt | nt | nt | nt | nt
CCOC(=O)CCC(=O)Nc1ccc(S(=O)(=O)N2CCc3ccccc32)cc1 | -1 | -2 | 32* | 0 | 9 | 23
CC(C)Sc1cc(Cl)nc(NC(=O)Nc2ccccc2)n1 | -4 | 2 | 31* | -1 | 17* | 39*
COC(=O)[C@H](Cc1ccccc1)NC(=O)NCCc1ccc(F)cc1 | 3 | -5 | 29* | -1 | 32* | 35*
CN(C)C(=O)C[C@@H]1CC[C@@H](NS(=O)(=O)c2ccccc2)[C@@H](CO)O1 | -2 | nt | nt | nt | nt | nt
C[C@H]1CN([C@@H](C)CO)C(=O)c2cc(NC(=O)Cc3ccccc3)ccc2O[C@H]1CN(C)Cc1ccc(Cl)c(Cl)c1 | -4 | nt | nt | nt | nt | nt
CCOc1ccc(NC(=O)CSc2nnc(-c3ccncc3)n2CC2CCCO2)cc1 (configuration not stated) | nt | -4 | -1 | -2 | nt | nt
CC1CN(S(=O)(=O)c2ccc(C(=O)N3c4ccccc4CC3C)cc2)CC(C)O1 (configuration not stated) | -1 | -1 | 29* | -1 | -2 | -18
c1ccc2c3c(c(CN4CCCC4)cc2c1)COC3 | -3 | -3 | 30* | 0 | 1 | -18
Cc1cc(F)cc(-c2cc(C(=O)NCc3ccccc3)[nH]n2)c1 | 1 | 3 | -3 | 1 | nt | nt

High-throughput results from PubChem.
